# Measured values taken from publication PMC3780561 (Molecular cancer therapeutics, 2013).
# Read-outs that look alike come from different tables or passages of the source.
# System: NSCLC cell lines (A549, H23 and H358)
# Experiment: Cell viability, modified MTT assay, 24 h
# Format: cell-based, human
# Settings: read-out: 24 h-IC50
# Procedure, shortened: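 ATCC-sourced A549 (p53 wild-type), H23 (p53-mutant) and H358 (p53-null) cells were grown per ATCC. Viability after 24 h exposure to test compound or sulindac metabolites was measured by modified MTT assay. 24-h IC50 was derived from viability curves.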
SMILES,"IC50 (Homo sapiens, 24 h) [µM]","IC50 (range among A549, H23 and H358 cells) [µM]"
CC1=C(CC(=O)O)c2cc(F)ccc2/C1=C\c1ccc([S+](C)[O-])cc1 (stereo not drawn) [sulindac],> 1000,
CSc1ccc(/C=C2/C(C)=C(CC(=O)O)c3cc(F)ccc32)cc1 [sulindac sulfide],159 to 222,
CC1=C(CC(=O)O)c2cc(F)ccc2/C1=C\c1ccc(S(C)(=O)=O)cc1 [sulindac sulfone],,566 to 1900
